In ChEMBL document CHEMBL1799999, “N-benzoylated phenoxazines and phenothiazines: synthesis, antiproliferative activity, and inhibition of tubulin polymerization” (J Med Chem, 2011):
Calls of active or inactive are those of the source. The rule behind the calls is not given here.

How the values were obtained:
NCI-H460 = assay: Antiproliferative activity against human NCI-H460 cells after 48 hrs by alamar blue assay; type: functional, cell-based; details: NCI-H460, 48 h
Outline: (§1)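 Cells seeded in growth medium and grown 24 h at 37 °C/5% CO2. 10 mM DMSO stocks diluted in half-log steps into medium, final DMSO 0.316%. After 45 h of compound exposure, AlamarBlue (resazurin) added for a further 3 h, giving 48 h total. Fluorescence read at 590 nm against untreated and cell-free blanks. At least two replicates; IC50 by nonlinear regression.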

K562 [1] = assay: Antiproliferative activity against human K562 cells after 48 hrs by hemocytometric analysis; type: functional, cell-based; details: K562, 48 h
Outline: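 K562 cells in RPMI 1640 with 10% FBS at 37 °C/5% CO2, plated at 2 × 10^5 cells/mL. Compounds in DMSO/methanol 1:1, final vehicle 0.5%. Cells counted in a Neubauer hemocytometer after 48 h and expressed as % of untreated control. Triplicate wells, three experiments; IC50 by nonlinear regression.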

SK-OV-3 = assay: Antiproliferative activity against human SKOV3 cells after 48 hrs by alamar blue assay; type: functional, cell-based; details: SK-OV-3, 48 h; outline: as §1
BT-549 = assay: Antiproliferative activity against human BT549 cells after 48 hrs by alamar blue assay; type: functional, cell-based; details: BT-549, 48 h; outline: as §1
SW480 = assay: Antiproliferative activity against human SW480 cells after 48 hrs by alamar blue assay; type: functional, cell-based; details: SW480, 48 h; outline: as §1
DLD-1 = assay: Antiproliferative activity against human DLD1 cells after 48 hrs by alamar blue assay; type: functional, cell-based; details: DLD-1, 48 h; outline: as §1
SK-N-SH = assay: Antiproliferative activity against human SK-N-SH cells after 72 hrs by sulforhodamine staining method; type: functional
Outline: (§2)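 Panel of 83 solid-tumour lines plus resting PBMC, run by the DTP NCI sulforhodamine B staining protocol. Compound exposure 72 h, concentrations from 0.0001 to 10 μM. GI50 taken per line; z-scores computed relative to the panel mean GI50.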

MG-63 = assay: Antiproliferative activity against human MG63 cells after 72 hrs by sulforhodamine staining method; type: functional; details: MG-63, 72 h; outline: as §2
SK-N-AS = assay: Antiproliferative activity against human SK-N-AS cells after 72 hrs by sulforhodamine staining method; type: functional; outline: as §2
5637 = assay: Antiproliferative activity against human 5637 cells after 72 hrs by sulforhodamine staining method; type: functional; details: Homo sapiens, 5637, 72 h; outline: as §2
RD = assay: Antiproliferative activity against human RD cells after 72 hrs by sulforhodamine staining method; type: functional; outline: as §2
SK-MEL-28 = assay: Antiproliferative activity against human SK-MEL-28 cells after 72 hrs by sulforhodamine staining method; type: functional; details: SK-MEL-28, 72 h; outline: as §2
HT-1080 = assay: Antiproliferative activity against human HT1080 cells after 72 hrs by sulforhodamine staining method; type: functional; details: HT-1080, 72 h; outline: as §2
A-375 = assay: Antiproliferative activity against human A375 cells after 72 hrs by sulforhodamine staining method; type: functional; details: A-375, 72 h; outline: as §2
MIA PaCa-2 = assay: Antiproliferative activity against human MIAPaCa2 cells after 72 hrs by sulforhodamine staining method; type: functional; details: MIA PaCa-2, 72 h; outline: as §2
HT-29 = assay: Antiproliferative activity against human HT-29 cells after 72 hrs by sulforhodamine staining method; type: functional; details: HT-29, 72 h; outline: as §2
COLO 205 = assay: Antiproliferative activity against human COLO205 cells after 72 hrs by sulforhodamine staining method; type: functional; details: COLO 205, 72 h; outline: as §2
BXPC-3 = assay: Antiproliferative activity against human BxPC3 cells after 72 hrs by sulforhodamine staining method; type: functional; details: BXPC-3, 72 h; outline: as §2
[2] = Antiproliferative activity against human MDA-MB-436 cells after 72 hrs by sulforhodamine staining method; type: functional; details: MDA-MB-436, 72 h; outline: as §2
[3] = Antiproliferative activity against human MT3 cells after 72 hrs by sulforhodamine staining method; type: functional; details: MT-3, 72 h; outline: as §2
IGROV-1 = assay: Antiproliferative activity against human IGROV1 cells after 72 hrs by sulforhodamine staining method; type: functional; details: IGROV-1, 72 h; outline: as §2
COLO-678 = assay: Antiproliferative activity against human COLO-678 cells after 72 hrs by sulforhodamine staining method; type: functional; details: COLO-678, 72 h; outline: as §2
[4] = Antiproliferative activity against human resting PBMC after 72 hrs by sulforhodamine staining method; type: cell-based; outline: as §2
ASPC1 = assay: Antiproliferative activity against human AsPC1 cells after 72 hrs by sulforhodamine staining method; type: functional; details: ASPC1, 72 h; outline: as §2
Tubulin = Tubulin (Sus scrofa, UniProt P02554+P02550); assay: Inhibition of pig tubulin polymerization determined after 45 mins at 37 degC by turbidimetric analysis; type: protein assay
Outline: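 Microtubule protein (80–90% tubulin with MAPs) from porcine brain, isolated by two cold/warm cycles. Buffer: 20 mM PIPES pH 6.8, 80 mM NaCl, 0.5 mM MgCl2, 1 mM EGTA, 1 mM DTT. Protein at 1.2 mg/mL (about 10 μM tubulin) with 0.6 mM GTP, 1% DMSO, 37 °C.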

K562 [5] = assay: Cell cycle arrest in human K562 cells assessed as accumulation at G2/M phase at 0.003 to. 1 ug/ml after 24 hrs by flow cytometric analysis; type: functional, cell-based
Outline: (§3)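 K562 cells (2 × 10^5/mL) exposed to graded concentrations for 24 h at 37 °C; vehicle DMSO/MeOH 1:1. Washed in PBS, fixed in ice-cold 70% ethanol, stained 30 min with propidium iodide 0.02 mg/mL plus RNase 0.2 mg/mL. DNA content read by flow cytometry with 488 nm excitation; G2/M fraction scored.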

K562 [6] = assay: Cell cycle arrest in human K562 cells assessed as accumulation at G2/M phase at 30 nM after 24 hrs by flow cytometric analysis; type: functional, cell-based; outline: as §3
cells = details: Homo sapiens, 451Lu, 48 h

## COc1ccc(C(=O)N2c3ccccc3Oc3cc(C#N)ccc32)cc1O
NCI-H460
  IC50: 40 nM
K562 [1]
  IC50: 11 nM
SK-OV-3
  IC50: 24 nM
BT-549
  IC50: 16 nM
SW480
  IC50: 29 nM
DLD-1
  IC50: 16 nM
SK-N-SH
  GI50: 1.8 nM
MG-63
  GI50: 1.8 nM
SK-N-AS
  GI50: 1.8 nM
5637
  GI50: 1.9 nM
RD
  GI50: 2 nM
SK-MEL-28
  GI50: 2 nM
HT-1080
  GI50: 2.6 nM
A-375
  GI50: 2.7 nM
MIA PaCa-2
  GI50: 8410 nM
HT-29
  GI50: 5600 nM
COLO 205
  GI50: 4260 nM
BXPC-3
  GI50: 2250 nM
[2]
  GI50: 1130 nM
[3]
  GI50: 95.1 nM
IGROV-1
  GI50: 63.3 nM
COLO-678
  GI50: 62.3 nM
[4]
  GI50 at 72 h: > 10000 nM
ASPC1
  GI50: > 10000 nM
Tubulin
  IC50: 520 nM
K562 [5]
  Activity: Active
K562 [6]
  Activity: Active
cells
  IC50: 6 nM
